Measurements from ChEMBL document CHEMBL1641444, “Synthesis and evaluation of 6-[1-(2-[(18)F]fluoro-3-pyridyl)-5-methyl-1H-1,2,3-triazol-4-yl]quinoline for positron emission tomography imaging of the metabotropic glutamate receptor type 1 in brain” (Bioorg Med Chem, 2011).

How the values were obtained:
Heart [1] = test: Biodistribution in heart of Sprague-Dawley rat at 17 MBq, iv after 5 mins by dissection method; format: ADME, organism-based; settings: in vivo
Method in brief: (§1)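 The [18F]ligand was given to rats as a saline solution (average 17 MBq, about 0.11 nmol) via the tail vein. Three rats per time point were killed by cervical dislocation at 5, 15 and 30 min. Dissected tissues were gamma-counted with decay correction, and results are expressed as % injected dose per gram of wet tissue.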

Lung [2] = test: Biodistribution in lung of Sprague-Dawley rat at 17 MBq, iv after 5 mins by dissection method; format: ADME, organism-based; settings: in vivo
Method in brief: (§2)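 [¹⁸F]7a in saline (average 17 MBq/200 µL, 0.11 nmol) was given by tail vein. Rats were killed by cervical dislocation at 5, 15 or 30 min, with three rats per time point. Tissue radioactivity was measured by gamma counting, decay-corrected and expressed as %ID per gram of wet tissue.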

Liver [3] = test: Biodistribution in liver of Sprague-Dawley rat at 17 MBq, iv after 5 mins by dissection method; format: ADME, organism-based; settings: in vivo; method in brief: as §2
Pancreas = test: Biodistribution in pancreas of Sprague-Dawley rat at 17 MBq, iv after 5 mins by dissection method; format: ADME, organism-based; settings: in vivo; method in brief: as §2
Cerebellum [4] = test: Biodistribution in cerebellum of Sprague-Dawley rat at 17 MBq, iv after 5 mins by dissection method; format: ADME, organism-based; settings: in vivo; method in brief: as §1
Cerebral cortex = test: Biodistribution in cerebral cortex of Sprague-Dawley rat at 17 MBq, iv after 5 mins by dissection method; format: ADME, organism-based; settings: in vivo; method in brief: as §1
[5] = Biodistribution in pons-medulla of Sprague-Dawley rat at 17 MBq, iv after 5 mins by dissection method; format: ADME, organism-based; settings: in vivo; method in brief: as §2
Liver [6] = test: Biodistribution in liver of Sprague-Dawley rat at 17 MBq, iv after 15 mins by dissection method; format: ADME, organism-based; settings: in vivo, 0.25 h; method in brief: as §1
Kidney [7] = test: Biodistribution in kidney of Sprague-Dawley rat at 17 MBq, iv after 15 mins by dissection method; format: ADME, organism-based; settings: in vivo, 0.25 h; method in brief: as §1
Thalamus = test: Biodistribution in thalamus of Sprague-Dawley rat at 17 MBq, iv after 15 mins by dissection method; format: ADME, organism-based; settings: in vivo, 0.25 h; method in brief: as §2
[8] = Biodistribution in pons-medulla of Sprague-Dawley rat at 17 MBq, iv after 15 mins by dissection method; format: ADME, organism-based; settings: in vivo, 0.25 h; method in brief: as §2
Blood = test: Biodistribution in blood of Sprague-Dawley rat at 17 MBq, iv after 30 mins by dissection method; format: ADME, organism-based; settings: in vivo, 0.5 h; method in brief: as §1
Heart [9] = test: Biodistribution in heart of Sprague-Dawley rat at 17 MBq, iv after 30 mins by dissection method; format: ADME, organism-based; settings: in vivo, 0.5 h; method in brief: as §1
Lung [10] = test: Biodistribution in lung of Sprague-Dawley rat at 17 MBq, iv after 30 mins by dissection method; format: ADME, organism-based; settings: in vivo, 0.5 h; method in brief: as §2
Spleen = test: Biodistribution in spleen of Sprague-Dawley rat at 17 MBq, iv after 30 mins by dissection method; format: ADME, organism-based; settings: in vivo, 0.5 h; method in brief: as §2
Kidney [11] = test: Biodistribution in kidney of Sprague-Dawley rat at 17 MBq, iv after 30 mins by dissection method; format: ADME, organism-based; settings: in vivo, 0.5 h; method in brief: as §1
[12] = Biodistribution in small intestine of Sprague-Dawley rat at 17 MBq, iv after 30 mins by dissection method; format: ADME, organism-based; settings: in vivo, 0.5 h; method in brief: as §2
Muscle tissue = test: Biodistribution in muscle of Sprague-Dawley rat at 17 MBq, iv after 30 mins by dissection method; format: ADME, organism-based; settings: in vivo, 0.5 h; method in brief: as §2
Bone = test: Biodistribution in bone of Sprague-Dawley rat at 17 MBq, iv after 30 mins by dissection method; format: ADME, organism-based, Bone element; settings: in vivo, 0.5 h; method in brief: as §1
[13] = Biodistribution in whole brain of Sprague-Dawley rat at 17 MBq, iv after 30 mins by dissection method; format: ADME, organism-based; settings: in vivo, 0.5 h; method in brief: as §2
Cerebellum [14] = test: Biodistribution in cerebellum of Sprague-Dawley rat at 17 MBq, iv after 30 mins by dissection method; format: ADME, organism-based; settings: in vivo, 0.5 h; method in brief: as §1
Hippocampus = test: Biodistribution in hippocampus of Sprague-Dawley rat at 17 MBq, iv after 30 mins by dissection method; format: ADME, organism-based; settings: in vivo, 0.5 h; method in brief: as §1
Striatum = test: Biodistribution in striatum of Sprague-Dawley rat at 17 MBq, iv after 30 mins by dissection method; format: ADME, organism-based; settings: in vivo, 0.5 h; method in brief: as §2
[15] = Biodistribution in pons-medulla of Sprague-Dawley rat at 17 MBq, iv after 30 mins by dissection method; format: ADME, organism-based; settings: in vivo, 0.5 h; method in brief: as §2
[16] = Octanol-sodium phosphate buffer partition coefficient, log D of the compound at pH 7.4; format: physicochemical
Method in brief: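 [¹⁸F]7a (radiochemical purity 100%, about 150,000 cpm) was mixed with n-octanol (3.0 g) and 0.1 M sodium phosphate buffer pH 7.40 (3.0 g). The mix was vortexed for 3 min at room temperature, then centrifuged at 3500 rpm for 5 min. Assays were run in triplicate.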

[17] = Ratio of drug uptake in Sprague-Dawley rat hippocampus to medulla at 17 MBq, iv after 10 to 15 mins by small-animal PET; settings: in vivo
[18] = tested on: Cerebellum (Mus musculus); test: Metabolic stability in cerebellum of mouse assessed as reduction of parent compound level at 3.7 MBq, iv after 15 mins by HPLC analysis; design: scale not given: the % may be the effect or the level left; settings: in vivo, 0.25 h

**Q.** Which Drug uptake (Heart [1]) does the source give for `Cc1c(-c2ccc3ncccc3c2)nnn1-c1cccnc1[18F]` here?
**A.** 0.47 % ID/g

**Q.** And the Drug uptake (Lung [2])?
**A.** 0.5 % ID/g

**Q.** What about the Drug uptake (Liver [3]) of the same compound?
**A.** 2.3 % ID/g

**Q.** What about the Drug uptake (Pancreas) of the same compound?
**A.** 0.75 % ID/g

**Q.** What about the Drug uptake (Cerebellum [4]) of the same compound?
**A.** 1.21 % ID/g

**Q.** And the Drug uptake (Cerebral cortex)?
**A.** 0.44 % ID/g

**Q.** And the Drug uptake [5]?
**A.** 0.47 % ID/g

**Q.** What about the Drug uptake (Liver [6]) of the same compound?
**A.** 2.04 % ID/g

**Q.** What about the Drug uptake (Kidney [7]) of the same compound?
**A.** 0.57 % ID/g

**Q.** What about the Drug uptake (Thalamus) of the same compound?
**A.** 0.29 % ID/g

**Q.** And the Drug uptake [8]?
**A.** 0.21 % ID/g

**Q.** And the Drug uptake (Blood)?
**A.** 0.15 % ID/g

**Q.** What about the Drug uptake (Heart [9]) of the same compound?
**A.** 0.16 % ID/g

**Q.** And the Drug uptake (Lung [10])?
**A.** 0.17 % ID/g

**Q.** And the Drug uptake (Spleen)?
**A.** 0.16 % ID/g

**Q.** And the Drug uptake (Kidney [11])?
**A.** 0.39 % ID/g

**Q.** And the Drug uptake [12]?
**A.** 1.74 % ID/g

**Q.** What about the Drug uptake (Muscle tissue) of the same compound?
**A.** 0.1 % ID/g

**Q.** And the Drug uptake (Bone)?
**A.** 0.22 % ID/g

**Q.** And the Drug uptake [13]?
**A.** 0.11 % ID/g

**Q.** And the Drug uptake (Cerebellum [14])?
**A.** 0.2 % ID/g

**Q.** What about the Drug uptake (Hippocampus) of the same compound?
**A.** 0.09 % ID/g

**Q.** What about the Drug uptake (Striatum) of the same compound?
**A.** 0.11 % ID/g

**Q.** What about the Drug uptake [15] of the same compound?
**A.** 0.13 % ID/g

**Q.** What about the logD [16] of the same compound?
**A.** 2.53

**Q.** What about the Ratio [17] of the same compound?
**A.** 1.42

**Q.** And the Stability [18]?
**A.** 91%
